# Measurements from ChEMBL document CHEMBL3997850 (ACS Med Chem Lett, 2017).
# How the values were obtained:
# Mus musculus [1] = test: Toxicity in mouse up to 2000 mg/kg/day after 28 days by histopathology test; format: organism-based; details: in vivo, 672 h
# Canis familiaris [2] = test: Toxicity in dog assessed as effect on food consumption up to 500 mg/kg/day after 28 days; format: organism-based, Canis lupus familiaris; details: in vivo, 672 h
# [3] = biological target: Voltage-gated inwardly rectifying potassium channel KCNH2 (Homo sapiens, UniProt Q12809); test: Inhibition of human ERG by patch clamp method
# Canis familiaris [4] = test: Toxicity in dog up to 500 mg/kg/day after 28 days by clinical pathology test; format: organism-based, Canis lupus familiaris; details: in vivo, 672 h
# Mus musculus [5] = test: Toxicity in mouse assessed as effect on food consumption up to 2000 mg/kg/day after 28 days; format: organism-based; details: in vivo, 672 h
# Liver [6] = test: Intrinsic clearance in rat hepatic S9 fraction at 5 uM in presence of UDPGA/NADPH measured over 30 mins by LC/MS analysis; format: ADME, tissue-based; details: s9, 0.5 h
# In short: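 Rat hepatic S9 (2 mg/mL protein) with compound 5 µM, 50 mM Tris-HCl pH 7.5, 8 mM MgCl2, 2 mM NADPH, 2 mM UDPGA, 12.7 µM alamethicin, 37 °C. Reaction started with S9. Aliquots taken over 0–30 min, quenched with acetonitrile, analyzed by LC/MS.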
# Cytochrome P450 2C8 = biological target: T1, Cytochrome P450 2C8 (Homo sapiens, UniProt P10632); test: Inhibition of recombinant human CYP2C8 assessed as decrease in conversion of dibenzylfluoresein to fluorescein by fluorimetric method; format: ADME; details: recombinant enzyme
# T1 sequence (P10632 whole entry): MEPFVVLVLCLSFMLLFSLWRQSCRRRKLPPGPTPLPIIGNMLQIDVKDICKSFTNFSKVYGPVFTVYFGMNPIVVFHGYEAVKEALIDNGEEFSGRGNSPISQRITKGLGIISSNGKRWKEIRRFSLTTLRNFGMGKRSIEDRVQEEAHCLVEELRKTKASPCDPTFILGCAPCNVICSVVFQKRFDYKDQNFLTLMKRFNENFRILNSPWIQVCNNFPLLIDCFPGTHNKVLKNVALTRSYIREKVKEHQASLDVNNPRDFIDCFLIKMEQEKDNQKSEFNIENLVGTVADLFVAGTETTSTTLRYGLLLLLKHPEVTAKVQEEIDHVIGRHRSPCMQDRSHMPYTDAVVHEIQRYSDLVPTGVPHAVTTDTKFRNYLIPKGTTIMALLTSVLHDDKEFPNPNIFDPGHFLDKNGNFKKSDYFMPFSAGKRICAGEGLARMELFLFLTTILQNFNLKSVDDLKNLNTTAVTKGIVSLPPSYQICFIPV
# In short: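 Recombinant human CYP2C8; dibenzylfluorescein at Km concentration converted to fluorescein, measured fluorimetrically. Inhibitor range 0–25 µM.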
# [7] = Half life in beagle dog at 5 mg/kg, iv by LC/MS/MS analysis; format: ADME, organism-based, Canis lupus familiaris; details: in vivo
# In short: (§1)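 Male beagle dogs dosed 5 mg/kg IV in 10% DMAC in saline or 10 mg/kg oral in 5% DMAC in 0.5% methylcellulose. EDTA blood taken from pre-dose to 24 h and spun to plasma. Plasma proteins precipitated with acetonitrile, then LC/MS/MS (linear 2–10000 nM, 0.1 mL plasma). Parameters derived by non-compartmental analysis.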
# [8] = Volume of distribution at steady state in cynomolgus monkey at 4 mg/kg, iv or 10 mg/kg, po by LC/MS/MS analysis; format: ADME, organism-based, Macaca fascicularis; details: in vivo, read-out: Vdss
# In short: (§2)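 Male cynomolgus monkeys given 4 mg/kg IV (5% DMAC, 40% propylene glycol in saline) or 10 mg/kg orally (0.5% methylcellulose). EDTA plasma collected pre-dose through 24 h. Acetonitrile protein precipitation, then LC/MS/MS quantification, linear 2–10000 nM. PK parameters by standard non-compartmental methods.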
# Cytochrome P450 2C9 = Cytochrome P450 2C9 (Homo sapiens, UniProt P11712); test: Inhibition of recombinant human CYP2C9 assessed as decrease in hydroxylation of 7-methoxy-4-(trifluoromethyl)-coumarin by fluorimetric method; format: ADME; details: recombinant enzyme
# In short: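 Recombinant human isozymes with substrate at Km concentration: CYP2C9 with 7-methoxy-4-(trifluoromethyl)coumarin, CYP2D6 with 7-methoxy-4-methylcoumarin. Hydroxylation read fluorimetrically, inhibitor 0–25 µM.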
# Mus musculus [9] = test: Toxicity in mouse assessed as change in body weight up to 2000 mg/kg/day after 28 days; format: organism-based; details: in vivo, 672 h
# [10] = Clearance in cynomolgus monkey at 4 mg/kg, iv or 10 mg/kg, po by LC/MS/MS analysis; format: ADME, organism-based, Macaca fascicularis; details: in vivo; in short: as §2
# Canis familiaris [11] = test: AUC in beagle dog at 5 mg/kg, iv or 10 mg/kg, po by LC/MS/MS analysis; format: ADME, organism-based, Canis lupus familiaris; details: in vivo; in short: as §1
# [12] = Clearance in rat at 5 mg/kg, iv or 5 mg/kg, po by LC/MS/MS analysis; format: ADME, organism-based; details: in vivo
# In short: (§3)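 Male rats, 5 mg/kg IV in 10% DMAC/saline or 5 mg/kg oral in 0.5% aqueous methylcellulose. Plasma (EDTA) sampled pre-dose to 24 h. Quantified by acetonitrile precipitation and LC/MS/MS (2–10000 nM range, 0.1 mL). Non-compartmental analysis of concentration–time data.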
# Cytochrome P450 3A4 = Cytochrome P450 3A4 (Homo sapiens, UniProt P08684); test: Inhibition of recombinant human CYP3A4 assessed as decrease in hydroxylation of 7-benzyloxy-4-trifluoromethyl-coumarin by fluorescence assay; format: ADME; details: recombinant enzyme
# In short: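 Recombinant human CYP1A2 or CYP3A4 with 7-benzyloxy-4-trifluoromethyl-coumarin at Km concentration; hydroxylation read by fluorescence. Inhibitor tested at 0–25 µM.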
# [13] = Half life in cynomolgus monkey at 4 mg/kg, iv by LC/MS/MS analysis; format: ADME, organism-based, Macaca fascicularis; details: in vivo; in short: as §2
# Rattus norvegicus = test: AUC in rat at 5 mg/kg, iv or 5 mg/kg, po by LC/MS/MS analysis; format: ADME, organism-based; details: in vivo; in short: as §3
# Canis familiaris [14] = test: Toxicity in dog up to 500 mg/kg/day after 28 days by histopathology test; format: organism-based, Canis lupus familiaris; details: in vivo, 672 h
# [15] = Volume of distribution at steady state in beagle dog at 5 mg/kg, iv or 10 mg/kg, po by LC/MS/MS analysis; format: ADME, organism-based, Canis lupus familiaris; details: in vivo, read-out: Vdss; in short: as §1
# Liver [16] = test: Intrinsic clearance in rat hepatic S9 fraction at 5 uM in presence of UDPGA measured over 30 mins by LC/MS analysis; format: ADME; details: s9, 0.5 h
# [17] = Oral bioavailability in cynomolgus monkey at 10 mg/kg by LC/MS/MS analysis; format: ADME, organism-based, Macaca fascicularis; details: in vivo; in short: as §2
# [18] = Oral bioavailability in rat at 5 mg/kg by LC/MS/MS analysis; format: ADME, organism-based; details: in vivo; in short: as §3
# Sequence of Cytochrome P450 3A4 (P08684 whole entry): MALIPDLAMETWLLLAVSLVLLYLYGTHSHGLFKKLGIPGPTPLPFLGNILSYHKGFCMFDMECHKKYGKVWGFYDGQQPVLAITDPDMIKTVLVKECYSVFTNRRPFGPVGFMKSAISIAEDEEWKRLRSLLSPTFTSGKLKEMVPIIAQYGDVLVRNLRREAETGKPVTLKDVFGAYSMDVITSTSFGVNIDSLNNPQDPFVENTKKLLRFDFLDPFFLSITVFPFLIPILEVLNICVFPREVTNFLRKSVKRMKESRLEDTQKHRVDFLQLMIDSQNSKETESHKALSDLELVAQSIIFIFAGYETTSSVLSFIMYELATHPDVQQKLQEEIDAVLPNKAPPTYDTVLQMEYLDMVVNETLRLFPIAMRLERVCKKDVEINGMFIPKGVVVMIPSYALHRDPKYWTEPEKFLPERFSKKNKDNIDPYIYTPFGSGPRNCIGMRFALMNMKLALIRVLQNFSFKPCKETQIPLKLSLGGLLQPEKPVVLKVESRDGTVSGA
# Sequence of Voltage-gated inwardly rectifying potassium channel KCNH2 (Q12809 whole entry): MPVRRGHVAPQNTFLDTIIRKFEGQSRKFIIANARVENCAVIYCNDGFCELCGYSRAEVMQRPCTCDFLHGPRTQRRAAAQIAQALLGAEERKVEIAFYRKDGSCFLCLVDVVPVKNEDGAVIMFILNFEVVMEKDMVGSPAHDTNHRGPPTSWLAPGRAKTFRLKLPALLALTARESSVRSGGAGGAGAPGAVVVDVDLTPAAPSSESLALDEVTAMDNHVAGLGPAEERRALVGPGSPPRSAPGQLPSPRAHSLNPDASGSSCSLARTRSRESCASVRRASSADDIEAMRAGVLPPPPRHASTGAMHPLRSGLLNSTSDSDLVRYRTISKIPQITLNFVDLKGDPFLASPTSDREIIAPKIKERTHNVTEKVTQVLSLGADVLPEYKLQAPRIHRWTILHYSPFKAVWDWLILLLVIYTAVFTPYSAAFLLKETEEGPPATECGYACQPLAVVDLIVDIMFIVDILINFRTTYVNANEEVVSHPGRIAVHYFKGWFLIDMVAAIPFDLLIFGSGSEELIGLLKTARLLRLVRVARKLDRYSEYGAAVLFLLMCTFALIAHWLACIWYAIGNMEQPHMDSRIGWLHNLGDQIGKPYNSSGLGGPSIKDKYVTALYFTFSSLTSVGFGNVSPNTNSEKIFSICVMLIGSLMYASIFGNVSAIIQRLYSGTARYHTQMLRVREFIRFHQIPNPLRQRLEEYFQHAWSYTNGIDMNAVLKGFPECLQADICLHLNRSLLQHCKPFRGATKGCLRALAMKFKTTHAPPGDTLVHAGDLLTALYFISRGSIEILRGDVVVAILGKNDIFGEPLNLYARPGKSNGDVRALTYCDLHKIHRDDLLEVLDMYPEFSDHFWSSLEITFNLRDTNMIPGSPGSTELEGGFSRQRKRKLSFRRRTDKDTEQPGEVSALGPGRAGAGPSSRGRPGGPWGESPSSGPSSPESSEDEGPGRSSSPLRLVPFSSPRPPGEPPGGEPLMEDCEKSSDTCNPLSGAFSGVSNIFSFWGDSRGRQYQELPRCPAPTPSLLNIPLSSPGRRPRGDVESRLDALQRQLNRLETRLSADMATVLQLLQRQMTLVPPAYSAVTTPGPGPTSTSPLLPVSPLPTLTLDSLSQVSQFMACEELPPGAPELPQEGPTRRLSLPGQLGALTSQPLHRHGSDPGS
# Sequence of Cytochrome P450 2C9 (P11712 whole entry): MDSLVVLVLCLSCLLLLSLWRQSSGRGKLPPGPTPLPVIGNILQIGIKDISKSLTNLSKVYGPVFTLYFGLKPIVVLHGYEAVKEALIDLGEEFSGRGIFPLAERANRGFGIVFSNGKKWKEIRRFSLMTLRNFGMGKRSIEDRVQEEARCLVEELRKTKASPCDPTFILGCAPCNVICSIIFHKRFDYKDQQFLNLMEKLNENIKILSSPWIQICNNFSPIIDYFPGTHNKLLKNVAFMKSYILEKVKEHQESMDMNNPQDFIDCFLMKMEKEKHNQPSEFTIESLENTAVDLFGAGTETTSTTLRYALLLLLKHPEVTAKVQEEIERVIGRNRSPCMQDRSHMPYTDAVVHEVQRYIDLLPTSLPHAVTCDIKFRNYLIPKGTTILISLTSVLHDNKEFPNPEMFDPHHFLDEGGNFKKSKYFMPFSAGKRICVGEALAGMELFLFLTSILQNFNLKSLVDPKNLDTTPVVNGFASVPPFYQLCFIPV
structure (smiles),measurement,setting,value
NS(=O)(=O)NCCNc1nonc1C(=NO)Nc1ccc(F)c(Br)c1 [EPACADOSTAT],Activity,Mus musculus [1],Non-Toxic
same,Activity,Canis familiaris [2],Non-Toxic
same,inhibition (INH),[3],Not Active
same,Activity,Canis familiaris [4],Non-Toxic
same,Activity,Mus musculus [5],Non-Toxic
same,CLH,Liver [6],12 mL/min/kg
same,inhibition (INH),Cytochrome P450 2C8,Not Active
same,half-life,[7],3.1 h
same,Vd,[8],1.8 L/kg
same,inhibition (INH),Cytochrome P450 2C9,Not Active
same,Activity,Mus musculus [9],Non-Toxic
same,clearance,[10],13.3 mL/min/kg
same,AUC,Canis familiaris [11],29 µM·h
same,clearance,[12],18.3 mL/min/kg
same,inhibition (INH),Cytochrome P450 3A4,Not Active
same,half-life,[13],3.3 h
same,AUC,Rattus norvegicus,1.3 µM·h
same,Activity,Canis familiaris [14],Non-Toxic
same,Vd,[15],0.7 L/kg
same,CLH,Liver [16],6.7 mL/min/kg
same,bioavailability,[17],33%
same,bioavailability,[18],11%
